Source: ChEMBL document CHEMBL1649124, “Genetic variability among ampC genes from acinetobacter genomic species 3” (Antimicrob Agents Chemother, 2009)
Values after ≈ are worked out from the molar mass of the structure shown. Residues, ends and D or L forms follow the SMILES beside them. *: point of attachment. βNA = c1ccc2cc(N*)ccc2c1

Experiments:
Assay type in all cases: functional
Acinetobacter pittii [1] = test: Antibacterial activity against Acinetobacter genomosp. 3 isolate 90 by Etest method
How it was run: (§1)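 MICs for AG3 clinical isolates were read by Etest following the manufacturer's instructions. Isolates were stored at –80°C in 10% Brucella glycerol broth before testing.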

Acinetobacter pittii [2] = test: Antibacterial activity against Acinetobacter genomosp. 3 isolate 65 by Etest method; how it was run: as §1
Escherichia coli [3] = test: Antibacterial activity against Escherichia coli DH5alpha carrying ampC gene of Acinetobacter genomosp. 3 isolate 195 by Etest method
How it was run: (§2)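 E. coli DH5α expressing the AG3 isolate ampC gene, PCR-amplified (high-fidelity system, 28 cycles) and cloned into BamHI/HindIII sites of pBGS18 (kanamycin marker) under the CTX-M-14 β-lactamase promoter. Grown at 37°C in LB, with kanamycin 50 µg/ml when needed. β-Lactam MICs determined by Etest per the manufacturer's instructions.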

Escherichia coli [4] = test: Antibacterial activity against Escherichia coli DH5alpha carrying ampC gene of Acinetobacter genomosp. 3 isolate 20 by Etest method; how it was run: as §2
Acinetobacter pittii [5] = test: Antibacterial activity against Acinetobacter genomosp. 3 isolate 56 by Etest method; how it was run: as §1
Escherichia coli [6] = test: Antibacterial activity against Escherichia coli DH5alpha carrying ampC gene of Acinetobacter genomosp. 3 isolate 56 by Etest method; how it was run: as §2
Acinetobacter pittii [7] = test: Antibacterial activity against Acinetobacter genomosp. 3 isolate 109 by Etest method; how it was run: as §1
Acinetobacter pittii [8] = test: Antibacterial activity against Acinetobacter genomosp. 3 isolate 60 by Etest method; how it was run: as §1
Escherichia coli [9] = test: Antibacterial activity against Escherichia coli DH5alpha carrying ampC gene of Acinetobacter genomosp. 3 isolate 69 by Etest method; how it was run: as §2
Escherichia coli [10] = test: Antibacterial activity against Escherichia coli DH5alpha carrying ampC gene of Acinetobacter genomosp. 3 isolate 109 by Etest method; how it was run: as §2
Acinetobacter pittii [11] = test: Antibacterial activity against Acinetobacter genomosp. 3 isolate 21 by Etest method; how it was run: as §1
Escherichia coli [12] = test: Antibacterial activity against Escherichia coli DH5alpha by Etest method
How it was run: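 E. coli DH5α host strain, grown at 37°C in LB medium. MICs of β-lactams determined by Etest following the manufacturer's instructions.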

Escherichia coli [13] = test: Antibacterial activity against Escherichia coli DH5alpha carrying ampC gene of Acinetobacter genomosp. 3 isolate 14 by Etest method; how it was run: as §2
Acinetobacter pittii [14] = test: Antibacterial activity against Acinetobacter genomosp. 3 isolate 103 by Etest method; how it was run: as §1
Acinetobacter pittii [15] = test: Antibacterial activity against Acinetobacter genomosp. 3 isolate 67 by Etest method; how it was run: as §1
Acinetobacter pittii [16] = test: Antibacterial activity against Acinetobacter genomosp. 3 isolate 20 by Etest method; how it was run: as §1
Acinetobacter pittii [17] = test: Antibacterial activity against Acinetobacter genomosp. 3 isolate 195 by Etest method; how it was run: as §1
Acinetobacter pittii [18] = test: Antibacterial activity against Acinetobacter genomosp. 3 isolate 69 by Etest method; how it was run: as §1
Escherichia coli [19] = test: Antibacterial activity against Escherichia coli DH5alpha carrying ampC gene of Acinetobacter genomosp. 3 isolate 103 by Etest method; how it was run: as §2
Acinetobacter pittii [20] = test: Antibacterial activity against Acinetobacter genomosp. 3 isolate 243 by Etest method; how it was run: as §1
Acinetobacter pittii [21] = test: Antibacterial activity against Acinetobacter genomosp. 3 isolate 14 by Etest method; how it was run: as §1
Acinetobacter pittii [22] = test: Antibacterial activity against Acinetobacter genomosp. 3 isolate 128 by Etest method; how it was run: as §1
Acinetobacter pittii [23] = test: Antibacterial activity against Acinetobacter genomosp. 3 isolate 52 by Etest method; how it was run: as §1
Escherichia coli [24] = test: Antibacterial activity against Escherichia coli DH5alpha carrying ampC gene of Acinetobacter genomosp. 3 isolate 65 by Etest method; how it was run: as §2

Compound: CC(C)(O/N=C(\C(=O)N[C@@H]1C(=O)N2C(C(=O)[O-])=C(C[n+]3ccccc3)CS[C@H]12)c1csc(N)n1)C(=O)O [CEFTAZIDIME]
- MIC (Acinetobacter pittii [1]): 6 µg/mL
- MIC (Acinetobacter pittii [2]): 4 µg/mL
- MIC (Escherichia coli [3]): 0.5 µg/mL (≈ 0.915 µM)
- MIC (Escherichia coli [4]): 0.75 µg/mL (≈ 1.37 µM)
- MIC (Acinetobacter pittii [5]): 1.5 µg/mL
- MIC (Escherichia coli [6]): 0.25 µg/mL (≈ 0.457 µM)
- MIC (Acinetobacter pittii [7]): 3 µg/mL
- MIC (Acinetobacter pittii [8]): 3 µg/mL
- MIC (Escherichia coli [9]): 0.19 µg/mL (≈ 0.348 µM)
- MIC (Escherichia coli [10]): 0.19 µg/mL (≈ 0.348 µM)
- MIC (Acinetobacter pittii [11]): 6 µg/mL
- MIC (Escherichia coli [12]): 0.19 µg/mL (≈ 0.348 µM)
- MIC (Escherichia coli [13]): 0.38 µg/mL (≈ 0.695 µM)
- MIC (Acinetobacter pittii [14]): 4 µg/mL
- MIC (Acinetobacter pittii [15]): 3 µg/mL
- MIC (Acinetobacter pittii [16]): 4 µg/mL
- MIC (Acinetobacter pittii [17]): 4 µg/mL
- MIC (Acinetobacter pittii [18]): 4 µg/mL
- MIC (Escherichia coli [19]): 0.5 µg/mL (≈ 0.915 µM)
- MIC (Acinetobacter pittii [20]): 4 µg/mL
- MIC (Acinetobacter pittii [21]): 3 µg/mL
- MIC (Acinetobacter pittii [22]): 3 µg/mL
- MIC (Acinetobacter pittii [23]): 3 µg/mL
- MIC (Escherichia coli [24]): 0.25 µg/mL (≈ 0.457 µM)

Compound: CCN1CCN(C(=O)N[C@@H](C(=O)N[C@@H]2C(=O)N3[C@@H]2SC(C)(C)[C@@H]3C(=O)O)c2ccccc2)C(=O)C1=O [PIPERACILLIN]
- MIC (Acinetobacter pittii [1]): 12 µg/mL
- MIC (Acinetobacter pittii [2]): 16 µg/mL
- MIC (Escherichia coli [3]): 4 µg/mL (≈ 7.73 µM)
- MIC (Escherichia coli [4]): 4 µg/mL (≈ 7.73 µM)
- MIC (Acinetobacter pittii [5]): 12 µg/mL
- MIC (Escherichia coli [6]): 3 µg/mL (≈ 5.8 µM)
- MIC (Acinetobacter pittii [7]): 16 µg/mL
- MIC (Acinetobacter pittii [8]): 24 µg/mL
- MIC (Escherichia coli [9]): 3 µg/mL (≈ 5.8 µM)
- MIC (Escherichia coli [10]): 4 µg/mL (≈ 7.73 µM)
- MIC (Acinetobacter pittii [11]): 24 µg/mL
- MIC (Escherichia coli [12]): 0.38 µg/mL (≈ 0.734 µM)
- MIC (Escherichia coli [13]): 4 µg/mL (≈ 7.73 µM)
- MIC (Acinetobacter pittii [14]): 24 µg/mL
- MIC (Acinetobacter pittii [15]): 16 µg/mL
- MIC (Acinetobacter pittii [16]): 24 µg/mL
- MIC (Acinetobacter pittii [17]): 24 µg/mL
- MIC (Acinetobacter pittii [18]): 16 µg/mL
- MIC (Escherichia coli [19]): 4 µg/mL (≈ 7.73 µM)
- MIC (Acinetobacter pittii [20]): 32 µg/mL
- MIC (Acinetobacter pittii [21]): 16 µg/mL
- MIC (Acinetobacter pittii [22]): 12 µg/mL
- MIC (Acinetobacter pittii [23]): 12 µg/mL
- MIC (Escherichia coli [24]): 4 µg/mL (≈ 7.73 µM)

Compound: N#CC(C#N)=NNc1cccc(Cl)c1 [CARBONYL CYANIDE M-CHLOROPHENYLHYDRAZONE]
- MIC (Acinetobacter pittii [1]): > 400 µM
- MIC (Acinetobacter pittii [2]): > 400 µM
- MIC (Acinetobacter pittii [5]): > 400 µM
- MIC (Acinetobacter pittii [7]): > 400 µM
- MIC (Acinetobacter pittii [8]): > 400 µM
- MIC (Acinetobacter pittii [11]): > 400 µM
- MIC (Acinetobacter pittii [14]): > 400 µM
- MIC (Acinetobacter pittii [15]): > 400 µM
- MIC (Acinetobacter pittii [16]): 400 µM
- MIC (Acinetobacter pittii [17]): > 400 µM
- MIC (Acinetobacter pittii [18]): > 400 µM
- MIC (Acinetobacter pittii [20]): 400 µM
- MIC (Acinetobacter pittii [21]): 400 µM
- MIC (Acinetobacter pittii [22]): > 400 µM
- MIC (Acinetobacter pittii [23]): > 400 µM

Compound: Cc1onc(-c2ccccc2Cl)c1C(=O)N[C@@H]1C(=O)N2[C@@H]1SC(C)(C)[C@@H]2C(=O)O [CLOXACILLIN]
- MIC (Acinetobacter pittii [1]): 512 µg/mL
- MIC (Acinetobacter pittii [2]): 1020 µg/mL
- MIC (Acinetobacter pittii [5]): 512 µg/mL
- MIC (Acinetobacter pittii [7]): 2050 µg/mL
- MIC (Acinetobacter pittii [8]): 1020 µg/mL
- MIC (Acinetobacter pittii [11]): 512 µg/mL
- MIC (Acinetobacter pittii [14]): 1020 µg/mL
- MIC (Acinetobacter pittii [15]): 1880 µg/mL
- MIC (Acinetobacter pittii [16]): 1020 µg/mL
- MIC (Acinetobacter pittii [17]): 1020 µg/mL
- MIC (Acinetobacter pittii [18]): > 2050 µg/mL
- MIC (Acinetobacter pittii [20]): 2050 µg/mL
- MIC (Acinetobacter pittii [21]): 2050 µg/mL
- MIC (Acinetobacter pittii [22]): 2050 µg/mL
- MIC (Acinetobacter pittii [23]): 1020 µg/mL

Compound: Cl.Cl.N=C(N)NCCC[C@H](NC(=O)[C@@H](N)Cc1ccccc1)C(=O)Nc1ccc2ccccc2c1 (H-Phe-Arg-βNA)
- MIC (Acinetobacter pittii [1]): > 400 µg/mL
- MIC (Acinetobacter pittii [2]): > 400 µg/mL
- MIC (Acinetobacter pittii [5]): > 400 µg/mL
- MIC (Acinetobacter pittii [7]): 400 µg/mL
- MIC (Acinetobacter pittii [8]): 400 µg/mL
- MIC (Acinetobacter pittii [11]): > 400 µg/mL
- MIC (Acinetobacter pittii [14]): 400 µg/mL
- MIC (Acinetobacter pittii [15]): 400 µg/mL
- MIC (Acinetobacter pittii [16]): > 400 µg/mL
- MIC (Acinetobacter pittii [17]): 400 µg/mL
- MIC (Acinetobacter pittii [18]): 400 µg/mL
- MIC (Acinetobacter pittii [20]): > 400 µg/mL
- MIC (Acinetobacter pittii [21]): > 400 µg/mL
- MIC (Acinetobacter pittii [22]): 400 µg/mL
- MIC (Acinetobacter pittii [23]): 400 µg/mL

Compound: C[C@@H](O)[C@H]1C(=O)N2C(C(=O)O)=C(SCCNC=N)C[C@H]12 [IMIPENEM ANHYDROUS]
- MIC (Acinetobacter pittii [1]): 0.38 µg/mL
- MIC (Acinetobacter pittii [2]): 0.19 µg/mL
- MIC (Escherichia coli [4]): 0.023 µg/mL (≈ 0.0768 µM)
- MIC (Acinetobacter pittii [5]): 0.19 µg/mL
- MIC (Escherichia coli [6]): 0.19 µg/mL (≈ 0.635 µM)
- MIC (Acinetobacter pittii [7]): 0.19 µg/mL
- MIC (Acinetobacter pittii [8]): 0.25 µg/mL
- MIC (Escherichia coli [9]): 0.19 µg/mL (≈ 0.635 µM)
- MIC (Escherichia coli [10]): 0.12 µg/mL (≈ 0.401 µM)
- MIC (Acinetobacter pittii [11]): 0.38 µg/mL
- MIC (Escherichia coli [12]): 0.125 µg/mL (≈ 0.418 µM)
- MIC (Escherichia coli [13]): 0.125 µg/mL (≈ 0.418 µM)
- MIC (Acinetobacter pittii [14]): 0.75 µg/mL
- MIC (Acinetobacter pittii [15]): 0.19 µg/mL
- MIC (Acinetobacter pittii [16]): 1 µg/mL
- MIC (Acinetobacter pittii [17]): 0.19 µg/mL
- MIC (Acinetobacter pittii [18]): 0.25 µg/mL
- MIC (Escherichia coli [19]): 0.125 µg/mL (≈ 0.418 µM)
- MIC (Acinetobacter pittii [20]): 0.19 µg/mL
- MIC (Acinetobacter pittii [21]): 0.25 µg/mL
- MIC (Acinetobacter pittii [22]): 0.12 µg/mL
- MIC (Acinetobacter pittii [23]): 0.25 µg/mL
- MIC (Escherichia coli [24]): 0.19 µg/mL (≈ 0.635 µM)

Compound: CC1(C)S[C@@H]2[C@H](NC(=O)[C@H](N)c3ccccc3)C(=O)N2[C@H]1C(=O)O [AMPICILLIN]
- MIC (Escherichia coli [3]): 96 µg/mL (≈ 275 µM)
- MIC (Escherichia coli [4]): 96 µg/mL (≈ 275 µM)
- MIC (Escherichia coli [6]): 96 µg/mL (≈ 275 µM)
- MIC (Escherichia coli [9]): 96 µg/mL (≈ 275 µM)
- MIC (Escherichia coli [10]): 64 µg/mL (≈ 183 µM)
- MIC (Escherichia coli [12]): 3 µg/mL (≈ 8.59 µM)
- MIC (Escherichia coli [13]): 128 µg/mL (≈ 366 µM)
- MIC (Acinetobacter pittii [14]): > 256 µg/mL
- MIC (Acinetobacter pittii [16]): > 256 µg/mL
- MIC (Escherichia coli [19]): 128 µg/mL (≈ 366 µM)
- MIC (Escherichia coli [24]): 32 µg/mL (≈ 91.6 µM)
